Measured values published in ChEMBL document CHEMBL1777788, “Synthesis and in vitro antimicrobial activities of new (cyano-NNO-azoxy)pyrazole derivatives” (2011).
In brackets after ≈: the same amount, converted by molar mass.

Tests used:
Format in all cases: functional
Candida parapsilosis [1] = experiment: Antimicrobial activity against Candida parapsilosis ATCC 22019 after 48 hrs by microdilution broth method; settings: Lodderomyces parapsilosis, ATCC 22019, 48 h
Outline: (§1)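 Yeasts were grown overnight on Sabouraud dextrose agar at 35°C, suspended in water, and adjusted at 530 nm to McFarland 0.5 (approximately 1-5 x 10^6 CFU/ml). They were then diluted 1:100 and 1:20 in RPMI 1640 with 0.165 M MOPS and 2% glucose. Compound in DMSO was tested at ten concentrations, 0.25–256 mg/L, with incubation at 35°C. At 48 h, MIC was read spectrophotometrically as 50% turbidity reduction versus growth control.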

Candida albicans [2] = experiment: Antimicrobial activity against Candida albicans isolate 31 after 48 hrs by microdilution broth method; settings: isolate 31, 48 h; outline: as §1
Candida albicans [3] = experiment: Antimicrobial activity against Candida albicans isolate 47 after 48 hrs by microdilution broth method; settings: isolate 47, 48 h; outline: as §1
Candida albicans [4] = experiment: Antimicrobial activity against Candida albicans isolate 48 after 48 hrs by microdilution broth method; settings: isolate 48, 48 h; outline: as §1
Pichia kudriavzevii [5] = experiment: Antimicrobial activity against Candida krusei isolate 31 after 48 hrs by microdilution broth method; settings: isolate 31, 48 h; outline: as §1
Pichia kudriavzevii [6] = experiment: Antimicrobial activity against Candida krusei isolate 43 after 48 hrs by microdilution broth method
Pichia kudriavzevii [7] = experiment: Antimicrobial activity against Candida krusei isolate 48 after 48 hrs by microdilution broth method
Candida tropicalis [8] = experiment: Antimicrobial activity against Candida tropicalis isolate 33 after 48 hrs by microdilution broth method; settings: isolate 33, 48 h; outline: as §1
Candida tropicalis [9] = experiment: Antimicrobial activity against Candida tropicalis isolate 11 after 48 hrs by microdilution broth method; settings: isolate 11, 48 h; outline: as §1
Candida tropicalis [10] = experiment: Antimicrobial activity against Candida tropicalis isolate 15 after 48 hrs by microdilution broth method; settings: isolate 15, 48 h; outline: as §1
Candida tropicalis [11] = experiment: Antimicrobial activity against Candida tropicalis isolate 22 after 48 hrs by microdilution broth method; settings: isolate 22, 48 h; outline: as §1
Nakaseomyces glabratus [12] = experiment: Antimicrobial activity against Candida glabrata isolate 30 after 48 hrs by microdilution broth method; outline: as §1
Nakaseomyces glabratus [13] = experiment: Antimicrobial activity against Candida glabrata isolate 32 after 48 hrs by microdilution broth method; settings: isolate 32, 48 h; outline: as §1
Nakaseomyces glabratus [14] = experiment: Antimicrobial activity against Candida glabrata isolate 46 after 48 hrs by microdilution broth method; outline: as §1
Nakaseomyces glabratus [15] = experiment: Antimicrobial activity against Candida glabrata isolate 49 after 48 hrs by microdilution broth method; outline: as §1
Candida parapsilosis [16] = experiment: Antimicrobial activity against Candida parapsilosis isolate 26 after 48 hrs by microdilution broth method; settings: Lodderomyces parapsilosis, isolate 26, 48 h; outline: as §1
Candida parapsilosis [17] = experiment: Antimicrobial activity against Candida parapsilosis isolate 39 after 48 hrs by microdilution broth method; settings: Lodderomyces parapsilosis, isolate 39, 48 h
Outline: (§2)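 Yeasts grown overnight on Sabouraud dextrose agar at 35°C, suspended in sterile water, and adjusted to McFarland 0.5 at 530 nm (about 1-5 x 10^6 CFU/ml), then diluted 1:100 and 1:20 in RPMI 1640 with 0.165 M MOPS and 2% glucose. Compound in DMSO tested at ten concentrations, 0.25-256 mg/L, at 35°C. MIC read spectrophotometrically at 48 h as 50% turbidity reduction versus growth control.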

Candida parapsilosis [18] = experiment: Antimicrobial activity against Candida parapsilosis isolate 19 after 48 hrs by microdilution broth method; settings: Lodderomyces parapsilosis, isolate 19, 48 h; outline: as §1
[19] = tested on: Cryptococcus deneoformans; experiment: Antimicrobial activity against Cryptococcus neoformans var. neoformans isolate 14 after 48 hrs by microdilution broth method; settings: isolate 14, 48 h; outline: as §1
[20] = tested on: Cryptococcus deneoformans; experiment: Antimicrobial activity against Cryptococcus neoformans var. neoformans isolate 27 after 48 hrs by microdilution broth method; settings: isolate 27, 48 h; outline: as §1
[21] = tested on: Cryptococcus deneoformans; experiment: Antimicrobial activity against Cryptococcus neoformans var. neoformans isolate 30 after 48 hrs by microdilution broth method; settings: isolate 30, 48 h; outline: as §1
[22] = tested on: Cryptococcus deneoformans; experiment: Antimicrobial activity against Cryptococcus neoformans var. neoformans isolate 25 after 48 hrs by microdilution broth method; settings: isolate 25, 48 h; outline: as §1
Candida albicans [23] = experiment: Antimicrobial activity against Candida albicans ATCC 90028 after 48 hrs by microdilution broth method; settings: ATCC 90028, 48 h; outline: as §2
Pichia kudriavzevii [24] = experiment: Antimicrobial activity against Candida krusei ATCC 6258 after 48 hrs by microdilution broth method; settings: ATCC 6258, 48 h
Candida albicans [25] = experiment: Antimicrobial activity against Candida albicans isolate 41 after 48 hrs by microdilution broth method; settings: isolate 41, 48 h; outline: as §1
Candida parapsilosis [26] = experiment: Antimicrobial activity against Candida parapsilosis isolate 44 after 48 hrs by microdilution broth method; settings: Lodderomyces parapsilosis, isolate 44, 48 h; outline: as §1

SMILES | MIC (Candida parapsilosis [1]) [µg/mL] | MIC (Candida albicans [2]) [µg/mL] | MIC (Candida albicans [3]) [µg/mL] | MIC (Candida albicans [4]) [µg/mL] | MIC (Pichia kudriavzevii [5]) [µg/mL] | MIC (Pichia kudriavzevii [6]) [µg/mL] | MIC (Candida tropicalis [8]) [µg/mL] | MIC (Candida tropicalis [9]) [µg/mL] | MIC (Candida tropicalis [10]) [µg/mL] | MIC (Candida tropicalis [11]) [µg/mL] | MIC (Nakaseomyces glabratus [13]) [µg/mL] | MIC (Nakaseomyces glabratus [14]) [µg/mL] | MIC (Candida parapsilosis [16]) [µg/mL] | MIC (Candida parapsilosis [17]) [µg/mL] | MIC (Candida parapsilosis [18]) [µg/mL] | MIC [19] [µg/mL] | MIC [20] [µg/mL] | MIC [21] [µg/mL] | MIC [22] [µg/mL] | MIC (Candida albicans [23]) [µg/mL] | also measured
Cc1ccc(S(=O)(=O)/N=[N+](\[O-])c2c(-c3cccs3)nn(C)c2C)cc1 | > 128 | > 128 | > 128 | > 128 | > 128 | > 128 | > 128 | > 128 | > 128 | > 128 | > 128 | > 128 | > 128 | > 128 | > 128 | 64 (≈ 170 µM) | 64 (≈ 170 µM) | 128 (≈ 340 µM) | 128 (≈ 340 µM) | > 128 | MIC (Pichia kudriavzevii [7]): > 128 µg/mL; MIC (Nakaseomyces glabratus [12]): > 128 µg/mL; MIC (Nakaseomyces glabratus [15]): > 128 µg/mL; MIC (Pichia kudriavzevii [24]): > 128 µg/mL
C[C@@H]1[C@H](O)[C@@H](C)/C=C/C=C/C=C/C=C/C=C/C=C/C=C/[C@H](O[C@@H]2O[C@H](C)[C@@H](O)[C@H](N)[C@@H]2O)C[C@@H]2O[C@](O)(C[C@@H](O)C[C@@H](O)[C@H](O)CC[C@@H](O)C[C@@H](O)CC(=O)O[C@H]1C)C[C@H](O)[C@H]2C(=O)O [AMPHOTERICIN B] | 1 (≈ 1.08 µM) | 0.5 (≈ 0.541 µM) | 1 (≈ 1.08 µM) | 0.5 (≈ 0.541 µM) | 0.5 (≈ 0.541 µM) | – | 1 (≈ 1.08 µM) | 1 (≈ 1.08 µM) | 1 (≈ 1.08 µM) | 0.5 (≈ 0.541 µM) | 0.5 (≈ 0.541 µM) | 1 (≈ 1.08 µM) | 0.5 (≈ 0.541 µM) | 0.5 (≈ 0.541 µM) | 0.5 (≈ 0.541 µM) | 0.25 (≈ 0.271 µM) | 0.12 (≈ 0.13 µM) | 0.5 (≈ 0.541 µM) | 0.5 (≈ 0.541 µM) | 0.5 (≈ 0.541 µM) | MIC (Candida albicans [25]): 0.5 µg/mL (≈ 0.541 µM); MIC (Nakaseomyces glabratus [15]): 0.5 µg/mL (≈ 0.541 µM); MIC (Candida parapsilosis [26]): 0.5 µg/mL (≈ 0.541 µM)
OC(Cn1cncn1)(Cn1cncn1)c1ccc(F)cc1F [FLUCONAZOLE] | 2 (≈ 6.53 µM) | 0.25 (≈ 0.816 µM) | 0.25 (≈ 0.816 µM) | 0.12 (≈ 0.392 µM) | 32 (≈ 104 µM) | 64 (≈ 209 µM) | 1 (≈ 3.27 µM) | 1 (≈ 3.27 µM) | 1 (≈ 3.27 µM) | 2 (≈ 6.53 µM) | > 256 | 16 (≈ 52.2 µM) | 1 (≈ 3.27 µM) | 1 (≈ 3.27 µM) | 1 (≈ 3.27 µM) | 0.5 (≈ 1.63 µM) | 2 (≈ 6.53 µM) | 4 (≈ 13.1 µM) | 2 (≈ 6.53 µM) | 0.12 (≈ 0.392 µM) | MIC (Candida albicans [25]): 0.12 µg/mL (≈ 0.392 µM); MIC (Pichia kudriavzevii [7]): 32 µg/mL (≈ 104 µM); MIC (Candida parapsilosis [26]): 2 µg/mL (≈ 6.53 µM); MIC (Pichia kudriavzevii [24]): 32 µg/mL (≈ 104 µM)
CC[C@@H]([C@H](C)O)n1ncn(-c2ccc(N3CCN(c4ccc(OC[C@@H]5CO[C@@](Cn6cncn6)(c6ccc(F)cc6F)C5)cc4)CC3)cc2)c1=O [POSACONAZOLE] | 0.12 (≈ 0.171 µM) | 0.008 (≈ 0.0114 µM) | 0.016 (≈ 0.0228 µM) | 0.008 (≈ 0.0114 µM) | 0.25 (≈ 0.357 µM) | 0.5 (≈ 0.713 µM) | 0.12 (≈ 0.171 µM) | 0.12 (≈ 0.171 µM) | 0.25 (≈ 0.357 µM) | 0.25 (≈ 0.357 µM) | > 8 | 1 (≈ 1.43 µM) | 0.03 (≈ 0.0428 µM) | 0.06 (≈ 0.0856 µM) | 0.03 (≈ 0.0428 µM) | 0.03 (≈ 0.0428 µM) | 0.06 (≈ 0.0856 µM) | 0.12 (≈ 0.171 µM) | 0.06 (≈ 0.0856 µM) | 0.008 (≈ 0.0114 µM) | MIC (Candida albicans [25]): 0.016 µg/mL (≈ 0.0228 µM); MIC (Pichia kudriavzevii [7]): 0.25 µg/mL (≈ 0.357 µM); MIC (Nakaseomyces glabratus [12]): 0.5 µg/mL (≈ 0.713 µM); MIC (Nakaseomyces glabratus [15]): 0.25 µg/mL (≈ 0.357 µM); MIC (Candida parapsilosis [26]): 0.03 µg/mL (≈ 0.0428 µM); MIC (Pichia kudriavzevii [24]): 0.25 µg/mL (≈ 0.357 µM)
C[C@@H](c1ncncc1F)[C@](O)(Cn1cncn1)c1ccc(F)cc1F [VORICONAZOLE] | 0.06 (≈ 0.172 µM) | < 0.008 | 0.008 (≈ 0.0229 µM) | < 0.008 | 0.12 (≈ 0.344 µM) | 0.5 (≈ 1.43 µM) | < 0.008 | 0.12 (≈ 0.344 µM) | 0.06 (≈ 0.172 µM) | 0.06 (≈ 0.172 µM) | 4 (≈ 11.5 µM) | 0.25 (≈ 0.716 µM) | < 0.008 | 0.016 (≈ 0.0458 µM) | 0.008 (≈ 0.0229 µM) | < 0.008 | 0.016 (≈ 0.0458 µM) | 0.016 (≈ 0.0458 µM) | 0.016 (≈ 0.0458 µM) | 0.008 (≈ 0.0229 µM) | MIC (Candida albicans [25]): < 0.008 µg/mL; MIC (Pichia kudriavzevii [7]): 0.25 µg/mL (≈ 0.716 µM); MIC (Nakaseomyces glabratus [12]): 0.25 µg/mL (≈ 0.716 µM); MIC (Nakaseomyces glabratus [15]): 0.12 µg/mL (≈ 0.344 µM); MIC (Candida parapsilosis [26]): 0.016 µg/mL (≈ 0.0458 µM); MIC (Pichia kudriavzevii [24]): 0.25 µg/mL (≈ 0.716 µM)
